Data published in ChEMBL document CHEMBL2434863, “Synthesis and in vitro/in vivo antibacterial activity of oxazolidinones having thiocarbamate at C-5 on the A-ring and an amide- or urea-substituted [1,2,5]triazepane or [1,2,5]oxadiazepane as the C-ring” (Eur J Med Chem, 2013).

How the values were obtained:
Staphylococcus aureus [1] = assay: Antibacterial activity against methicillin-resistant Staphylococcus aureus SR3637 infected in JCL/ICR mouse systemic infection model assessed as mortality administered as iv measured over 7 days; assay type: functional; conditions: 168 h
In short: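 Lethal systemic infection model in mice; test agents were given intravenously.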

Staphylococcus aureus [2] = assay: Antibacterial activity against methicillin-resistant Staphylococcus aureus SR3637 assessed as growth inhibition by broth microdilution method; assay type: functional
Haemophilus influenzae [3] = assay: Potency index, ratio of linezolid MIC to compound MIC for Haemophilus influenzae SR27914 clinical isolate; assay type: functional
Streptococcus pneumoniae [4] = assay: Potency index, ratio of linezolid MIC to compound MIC for Streptococcus pneumoniae SR26207 clinical isolate; assay type: functional
Moraxella catarrhalis [5] = assay: Potency index, ratio of linezolid MIC to compound MIC for Moraxella catarrhalis SR26840 clinical isolate; assay type: functional
Enterococcus faecium [6] = assay: Potency index, ratio of linezolid MIC to compound MIC for Enterococcus faecium SR7940 clinical isolate; assay type: functional
Enterococcus faecalis [7] = assay: Potency index, ratio of linezolid MIC to compound MIC for Enterococcus faecalis SR1004 clinical isolate; assay type: functional
Staphylococcus aureus [8] = assay: Potency index, ratio of linezolid MIC to compound MIC for Staphylococcus aureus Smith; assay type: functional
Staphylococcus aureus [9] = assay: Potency index, ratio of linezolid MIC to compound MIC for Staphylococcus aureus SR20549 clinical isolate; assay type: functional
Haemophilus influenzae [10] = assay: Antibacterial activity against Haemophilus influenzae SR27914 clinical isolate assessed as growth inhibition by broth microdilution method; assay type: functional
Streptococcus pneumoniae [11] = assay: Antibacterial activity against Streptococcus pneumoniae SR26207 clinical isolate assessed as growth inhibition by broth microdilution method; assay type: functional
Staphylococcus aureus [12] = assay: Antibacterial activity against linezolid-resistant Staphylococcus aureus NRS271 assessed as growth inhibition by broth microdilution method; assay type: functional
Enterococcus faecalis [13] = assay: Antibacterial activity against Enterococcus faecalis SR1004 clinical isolate assessed as growth inhibition by broth microdilution method; assay type: functional
Staphylococcus aureus [14] = assay: Antibacterial activity against Staphylococcus aureus SR20549 clinical isolate assessed as growth inhibition by broth microdilution method; assay type: functional
Staphylococcus aureus [15] = assay: Antibacterial activity against Staphylococcus aureus Smith assessed as growth inhibition by broth microdilution method; assay type: functional
Moraxella catarrhalis [16] = assay: Antibacterial activity against Moraxella catarrhalis SR26840 clinical isolate assessed as growth inhibition by broth microdilution method; assay type: functional
Enterococcus faecium [17] = assay: Antibacterial activity against Enterococcus faecium SR7940 clinical isolate assessed as growth inhibition by broth microdilution method; assay type: functional
MAO-B = target: T1, MAO-B (Rattus norvegicus, UniProt P19643); assay: Inhibition of MAO-B in rat forebrain using [14C]PEA as substrate at 30 uM incubated for 20 mins prior to substrate addition measured after 10 mins by liquid scintillation counting analysis; assay type: tissue-based; conditions: probe [14C]PEA
T1 sequence (P19643 whole entry): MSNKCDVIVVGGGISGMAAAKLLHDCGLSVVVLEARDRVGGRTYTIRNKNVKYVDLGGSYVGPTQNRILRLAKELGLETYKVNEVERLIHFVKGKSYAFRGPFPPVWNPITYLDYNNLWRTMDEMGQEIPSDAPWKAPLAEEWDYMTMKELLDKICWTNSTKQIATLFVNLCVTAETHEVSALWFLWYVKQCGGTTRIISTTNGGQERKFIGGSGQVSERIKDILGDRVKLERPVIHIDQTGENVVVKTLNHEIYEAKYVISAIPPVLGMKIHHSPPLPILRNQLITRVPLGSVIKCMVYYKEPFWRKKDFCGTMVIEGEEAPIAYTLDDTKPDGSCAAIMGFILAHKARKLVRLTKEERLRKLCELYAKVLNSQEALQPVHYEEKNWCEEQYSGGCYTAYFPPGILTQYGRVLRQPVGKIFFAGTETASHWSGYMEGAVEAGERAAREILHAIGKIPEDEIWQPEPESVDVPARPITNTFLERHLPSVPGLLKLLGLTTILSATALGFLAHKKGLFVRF

MAO-A = target: T2, MAO-A (Rattus norvegicus, UniProt P21396); assay: Inhibition of MAO-A in rat forebrain using [14C]5-HT as substrate at 30 uM incubated for 20 mins prior to substrate addition measured after 5 mins by liquid scintillation counting analysis; assay type: tissue-based; conditions: probe [14C]5-HT
T2 sequence (P21396 whole entry): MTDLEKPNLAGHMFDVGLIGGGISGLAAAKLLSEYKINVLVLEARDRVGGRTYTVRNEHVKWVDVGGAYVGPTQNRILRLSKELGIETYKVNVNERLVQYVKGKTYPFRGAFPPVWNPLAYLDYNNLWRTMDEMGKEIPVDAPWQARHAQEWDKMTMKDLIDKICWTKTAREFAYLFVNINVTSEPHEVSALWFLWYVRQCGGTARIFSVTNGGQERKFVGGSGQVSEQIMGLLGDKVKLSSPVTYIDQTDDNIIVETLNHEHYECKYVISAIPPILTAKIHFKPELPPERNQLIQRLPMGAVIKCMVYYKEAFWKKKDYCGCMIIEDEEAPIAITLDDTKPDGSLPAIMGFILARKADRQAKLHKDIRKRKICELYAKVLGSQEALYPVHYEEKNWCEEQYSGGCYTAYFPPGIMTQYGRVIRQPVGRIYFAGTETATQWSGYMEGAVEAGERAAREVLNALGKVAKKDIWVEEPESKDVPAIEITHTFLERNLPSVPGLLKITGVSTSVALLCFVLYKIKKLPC

Cytochrome P450 3A4 = Cytochrome P450 3A4 (Homo sapiens, UniProt P08684); assay: Inhibition of CYP3A4 in human liver microsomes assessed as terfenadine hydroxylation after 20 mins by LC/MS/MS analysis; assay type: ADME, Microsome
Cytochrome P450 2D6 = Cytochrome P450 2D6 (Homo sapiens, UniProt P10635); assay: Inhibition of CYP2D6 in human liver microsomes assessed as dextromethorphan O-demethylation after 20 mins by LC/MS/MS analysis; assay type: ADME, Microsome
Cytochrome P450 2C9 = Cytochrome P450 2C9 (Homo sapiens, UniProt P11712); assay: Inhibition of CYP2C9 in human liver microsomes assessed as tolbutamide hydroxylation after 20 mins by LC/MS/MS analysis; assay type: ADME, Microsome
Cytochrome P450 1A2 = target: T3, Cytochrome P450 1A2 (Homo sapiens, UniProt P05177); assay: Inhibition of CYP1A2 in human liver microsomes assessed as ethoxyresorufin O-deethylation after 20 mins by fluorescence plate reader analysis; assay type: ADME, Microsome
T3 sequence (P05177 whole entry): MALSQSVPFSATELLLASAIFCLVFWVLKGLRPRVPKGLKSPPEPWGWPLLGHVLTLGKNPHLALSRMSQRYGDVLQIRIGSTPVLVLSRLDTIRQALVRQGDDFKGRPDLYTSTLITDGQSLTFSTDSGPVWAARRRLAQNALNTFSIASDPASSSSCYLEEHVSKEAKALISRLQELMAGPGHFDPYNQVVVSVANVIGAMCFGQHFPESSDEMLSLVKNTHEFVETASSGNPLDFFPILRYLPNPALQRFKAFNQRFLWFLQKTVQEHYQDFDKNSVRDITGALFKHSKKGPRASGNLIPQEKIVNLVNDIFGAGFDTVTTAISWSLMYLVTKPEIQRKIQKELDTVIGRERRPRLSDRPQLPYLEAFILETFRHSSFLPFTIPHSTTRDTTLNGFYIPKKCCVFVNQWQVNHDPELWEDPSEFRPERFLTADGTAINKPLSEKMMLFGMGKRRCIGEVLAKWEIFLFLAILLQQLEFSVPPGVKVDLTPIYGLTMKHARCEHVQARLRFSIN

Staphylococcus aureus [18] = assay: Potency index, ratio of linezolid ED50 to compound ED50 for methicillin-resistant Staphylococcus aureus SR3637 infected in iv dosed JCL/ICR mouse systemic infection model; assay type: functional

Sequence of Cytochrome P450 2D6 (P10635 whole entry): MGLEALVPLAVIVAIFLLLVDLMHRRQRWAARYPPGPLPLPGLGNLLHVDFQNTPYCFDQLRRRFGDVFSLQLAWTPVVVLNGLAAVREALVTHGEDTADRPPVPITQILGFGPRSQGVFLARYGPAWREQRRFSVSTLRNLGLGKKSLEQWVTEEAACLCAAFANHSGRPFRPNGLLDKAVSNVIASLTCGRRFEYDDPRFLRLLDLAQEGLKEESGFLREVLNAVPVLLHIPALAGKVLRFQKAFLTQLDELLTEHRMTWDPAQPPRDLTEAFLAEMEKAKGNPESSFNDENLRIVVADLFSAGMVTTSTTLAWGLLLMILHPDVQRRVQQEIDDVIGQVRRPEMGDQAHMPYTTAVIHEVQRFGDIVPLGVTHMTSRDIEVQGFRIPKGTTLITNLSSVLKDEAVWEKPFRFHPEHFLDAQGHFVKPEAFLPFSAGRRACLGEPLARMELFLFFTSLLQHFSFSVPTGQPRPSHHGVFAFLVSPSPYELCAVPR
Sequence of Cytochrome P450 2C9 (P11712 whole entry): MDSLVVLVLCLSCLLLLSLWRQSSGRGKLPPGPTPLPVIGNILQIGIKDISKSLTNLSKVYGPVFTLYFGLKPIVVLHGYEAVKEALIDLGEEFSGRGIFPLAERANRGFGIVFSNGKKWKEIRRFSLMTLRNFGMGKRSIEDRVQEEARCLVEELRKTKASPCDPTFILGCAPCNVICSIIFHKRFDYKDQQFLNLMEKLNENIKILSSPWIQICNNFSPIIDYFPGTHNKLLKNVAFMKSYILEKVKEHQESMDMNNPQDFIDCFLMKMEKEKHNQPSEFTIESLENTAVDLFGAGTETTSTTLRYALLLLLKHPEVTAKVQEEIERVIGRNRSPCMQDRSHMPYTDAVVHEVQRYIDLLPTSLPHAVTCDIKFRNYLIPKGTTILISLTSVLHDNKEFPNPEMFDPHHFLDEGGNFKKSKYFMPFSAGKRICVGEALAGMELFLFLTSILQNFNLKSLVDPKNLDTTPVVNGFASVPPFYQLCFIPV
Sequence of Cytochrome P450 3A4 (P08684 whole entry): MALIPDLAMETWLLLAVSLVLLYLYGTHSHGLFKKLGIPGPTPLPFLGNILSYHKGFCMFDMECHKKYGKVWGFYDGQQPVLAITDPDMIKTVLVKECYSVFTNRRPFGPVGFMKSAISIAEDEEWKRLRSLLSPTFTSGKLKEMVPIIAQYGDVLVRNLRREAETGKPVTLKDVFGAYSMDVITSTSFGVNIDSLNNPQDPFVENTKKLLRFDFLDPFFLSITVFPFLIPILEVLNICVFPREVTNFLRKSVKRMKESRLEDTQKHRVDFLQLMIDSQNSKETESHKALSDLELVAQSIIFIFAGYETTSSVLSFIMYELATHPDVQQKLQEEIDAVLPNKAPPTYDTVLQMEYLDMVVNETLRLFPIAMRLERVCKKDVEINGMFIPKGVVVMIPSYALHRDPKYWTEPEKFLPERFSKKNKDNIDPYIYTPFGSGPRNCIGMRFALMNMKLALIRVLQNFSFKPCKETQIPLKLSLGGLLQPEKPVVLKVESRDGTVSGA

SMILES | ED50 (Staphylococcus aureus [1]) [mg/kg] | MIC (Staphylococcus aureus [2]) [µg/mL] | Ratio (Haemophilus influenzae [3]) | Ratio (Streptococcus pneumoniae [4]) | Ratio (Moraxella catarrhalis [5]) | Ratio (Enterococcus faecium [6]) | Ratio (Enterococcus faecalis [7]) | Ratio (Staphylococcus aureus [8]) | Ratio (Staphylococcus aureus [9]) | MIC (Haemophilus influenzae [10]) [µg/mL] | MIC (Streptococcus pneumoniae [11]) [µg/mL] | MIC (Staphylococcus aureus [12]) [µg/mL] | MIC (Enterococcus faecalis [13]) [µg/mL] | MIC (Staphylococcus aureus [14]) [µg/mL] | MIC (Staphylococcus aureus [15]) [µg/mL] | MIC (Moraxella catarrhalis [16]) [µg/mL] | MIC (Enterococcus faecium [17]) [µg/mL] | inhibition at 10 min, 30 µM (MAO-B) [%] | inhibition at 5 min, 30 µM (MAO-A) [%] | IC50 (Cytochrome P450 3A4) [µM] | also measured
O=CN1CCN(c2c(F)cc(N3C[C@H](Cn4ccnn4)OC3=O)cc2F)CCN1 | 2.5 | 0.25 | 4 | 4 | 4 | 4 | 4 | 4 | 4 | 8 | ≤ 0.063 | 16 | 1 | 0.25 | 1 | 8 | 1 |  |  |  | 
CNC(=O)N1CCN(c2ccc(N3C[C@H](CNC(=S)OC)OC3=O)cc2F)CCN1 | 0.86 | 0.5 |  |  |  |  |  |  |  | 16 | 0.25 | 8 | 0.5 | 0.25 | 0.5 | 2 | 0.25 | 3.1 | 3.4 | > 20 | IC50 (Cytochrome P450 2D6): > 20 µM; IC50 (Cytochrome P450 2C9): > 20 µM; IC50 (Cytochrome P450 1A2): > 20 µM
COC(=S)NC[C@H]1CN(c2ccc(N3CCNN(C(=O)C(F)F)CC3)c(F)c2)C(=O)O1 | 0.77 | 0.25 |  |  |  |  |  |  |  | 4 | 0.063 | 4 | 0.25 | 0.125 | 0.5 | 2 | 0.25 | 0.1 | 9.2 | > 20 | Ratio ED50 (Staphylococcus aureus [18]): 3; IC50 (Cytochrome P450 2D6): > 20 µM; IC50 (Cytochrome P450 2C9): > 20 µM; IC50 (Cytochrome P450 1A2): > 20 µM
COC(=S)NC[C@H]1CN(c2ccc(N3CCNN(C=O)CC3)c(F)c2)C(=O)O1 | 2.95 | 0.25 | 4 | 4 | 4 | 4 | 4 | 4 | 4 | 4 | 0.063 | 4 | 0.25 | 0.25 | 0.25 | 2 | 0.25 |  |  |  | 
CC(=O)NC[C@H]1CN(c2ccc(N3CCOCC3)c(F)c2)C(=O)O1 [LINEZOLID] |  |  |  |  |  |  |  |  |  | 16 |  | 32 |  |  |  | 8 | 2 |  |  |  | inhibition (INH) (Cytochrome P450 3A4; human, microsomes, 20 min): Active; inhibition (INH) (Cytochrome P450 2D6; human, microsomes, 20 min): Active; inhibition (INH) (Cytochrome P450 2C9; human, microsomes, 20 min): Active; inhibition (INH) (Cytochrome P450 1A2; human, microsomes, 20 min): Active
